Laboratory results as given in BindingDB's records for doi:10.1021/acs.jmedchem.5b00162 (University of Montreal, 2015).
pEC50: −log10 of the molar value.

What was measured:
Urotensin-2 receptor [1] = target: T1, Urotensin-2 receptor (Rattus norvegicus, UniProt P49684); assay: Modulation of urotensin-2 receptor in Sprague-Dawley rat thoracic aortic ring assessed as human urotensin-2 EC50 for induction of aortic ring contraction at 10 uM preincubated for 15 mins followed by human urotensin-2 addition (Rvb = 1.9 nM)
T1 sequence (P49684 whole entry): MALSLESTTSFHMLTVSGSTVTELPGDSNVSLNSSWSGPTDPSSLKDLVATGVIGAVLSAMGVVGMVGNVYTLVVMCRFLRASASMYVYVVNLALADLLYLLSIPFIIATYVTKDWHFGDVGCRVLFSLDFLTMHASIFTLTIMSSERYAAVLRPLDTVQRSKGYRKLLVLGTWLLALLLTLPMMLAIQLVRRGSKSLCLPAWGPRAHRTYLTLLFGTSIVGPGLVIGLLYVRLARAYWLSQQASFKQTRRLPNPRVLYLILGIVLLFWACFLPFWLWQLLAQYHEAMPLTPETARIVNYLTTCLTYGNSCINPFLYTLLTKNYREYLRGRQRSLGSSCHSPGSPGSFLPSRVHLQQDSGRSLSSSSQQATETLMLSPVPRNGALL
Procedure, shortened: (§1)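 Thoracic aortic rings from adult male Sprague-Dawley rats (250–300 g, killed by CO2). Rings were exposed to test compound for 15 min, then cumulative hUII concentration-response curves were run (10-10–3.10-6 M). Contraction is expressed as % of the 40 mM KCl response, with KCl given at the start and end. EC50/pEC50/Emax come from a variable-slope sigmoidal fit. At least triplicate.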

Urotensin-2 receptor [2] = target: T1, Urotensin-2 receptor; assay: Modulation of urotensin-2 receptor in Sprague-Dawley rat thoracic aortic ring assessed as urotensin-2 related peptide pEC50 for induction of aortic ring contraction at 10 uM preincubated for 15 mins followed by urotensin-2 related peptide addition (Rvb = 7.89 +/- 0.08 no unit)
Urotensin-2 receptor [3] = target: T1, Urotensin-2 receptor; assay: Modulation of urotensin-2 receptor in Sprague-Dawley rat thoracic aortic ring assessed as human urotensin-2 pEC50 for induction of aortic ring contraction at 10 uM preincubated for 15 mins followed by human urotensin-2 addition (Rvb = 8.71 +/- 0.08 no unit); procedure, shortened: as §1
Urotensin-2 receptor [4] = target: T1, Urotensin-2 receptor; assay: Modulation of urotensin-2 receptor in Sprague-Dawley rat thoracic aortic ring assessed as urotensin-2 related peptide EC50 for induction of aortic ring contraction at 10 uM preincubated for 15 mins followed by urotensin-2 related peptide addition (Rvb = 13 nM)
Urotensin-2 receptor [5] = target: T1, Urotensin-2 receptor; assay: Modulation of urotensin-2 receptor in Sprague-Dawley rat thoracic aortic ring assessed as human urotensin-2 pEC50 for induction of aortic ring contraction at 14 uM preincubated for 15 mins followed by human urotensin-2 addition (Rvb = 8.71 +/- 0.08 no unit)
Urotensin-2 receptor [6] = target: T1, Urotensin-2 receptor; assay: Modulation of urotensin-2 receptor in Sprague-Dawley rat thoracic aortic ring assessed as urotensin-2 related peptide pEC50 for induction of aortic ring contraction at 14 uM preincubated for 15 mins followed by urotensin-2 related peptide addition (Rvb = 7.89 +/- 0.08 no unit)
Urotensin-2 receptor [7] = target: T1, Urotensin-2 receptor; assay: Modulation of urotensin-2 receptor in Sprague-Dawley rat thoracic aortic ring assessed as urotensin-2 related peptide EC50 for induction of aortic ring contraction at 14 uM preincubated for 15 mins followed by urotensin-2 related peptide addition (Rvb = 13 nM)
Urotensin-2 receptor [8] = target: T1, Urotensin-2 receptor; assay: Modulation of urotensin-2 receptor in Sprague-Dawley rat thoracic aortic ring assessed as human urotensin-2 EC50 for induction of aortic ring contraction at 14 uM preincubated for 15 mins followed by human urotensin-2 addition (Rvb = 1.9 nM)
[9] = Modulation of urotensin-2 receptor in Sprague-Dawley rat thoracic aortic ring assessed as urotensin-2 related peptide EC50 for induction of aortic ring contraction at 15 uM preincubated for 15 mins followed by urotensin-2 related peptide addition (Rvb = 13 nM)
[10] = Modulation of urotensin-2 receptor in Sprague-Dawley rat thoracic aortic ring assessed as human urotensin-2 pEC50 for induction of aortic ring contraction at 15 uM preincubated for 15 mins followed by human urotensin-2 addition (Rvb = 8.71 +/- 0.08 no unit)
[11] = Modulation of urotensin-2 receptor in Sprague-Dawley rat thoracic aortic ring assessed as human urotensin-2 EC50 for induction of aortic ring contraction at 15 uM preincubated for 15 mins followed by human urotensin-2 addition (Rvb = 1.9 nM)
[12] = Modulation of urotensin-2 receptor in Sprague-Dawley rat thoracic aortic ring assessed as urotensin-2 related peptide pEC50 for induction of aortic ring contraction at 15 uM preincubated for 15 mins followed by urotensin-2 related peptide addition (Rvb = 7.89 +/- 0.08 no unit)
Urotensin-2 receptor [13] = target: T1, Urotensin-2 receptor; assay: Modulation of urotensin-2 receptor in Sprague-Dawley rat thoracic aortic ring assessed as human urotensin-2 pEC50 for induction of aortic ring contraction at 11 uM preincubated for 15 mins followed by human urotensin-2 addition (Rvb = 8.71 +/- 0.08 no unit)
Urotensin-2 receptor [14] = target: T1, Urotensin-2 receptor; assay: Modulation of urotensin-2 receptor in Sprague-Dawley rat thoracic aortic ring assessed as urotensin-2 related peptide pEC50 for induction of aortic ring contraction at 11 uM preincubated for 15 mins followed by urotensin-2 related peptide addition (Rvb = 7.89 +/- 0.08 no unit)
Urotensin-2 receptor [15] = target: T1, Urotensin-2 receptor; assay: Modulation of urotensin-2 receptor in Sprague-Dawley rat thoracic aortic ring assessed as human urotensin-2 EC50 for induction of aortic ring contraction at 11 uM preincubated for 15 mins followed by human urotensin-2 addition (Rvb = 1.9 nM)
Urotensin-2 receptor [16] = target: T1, Urotensin-2 receptor; assay: Modulation of urotensin-2 receptor in Sprague-Dawley rat thoracic aortic ring assessed as urotensin-2 related peptide EC50 for induction of aortic ring contraction at 11 uM preincubated for 15 mins followed by urotensin-2 related peptide addition (Rvb = 13 nM)
[17] = Modulation of urotensin-2 receptor in Sprague-Dawley rat thoracic aortic ring assessed as human urotensin-2 pEC50 for induction of aortic ring contraction at 8 uM preincubated for 15 mins followed by human urotensin-2 addition (Rvb = 8.71 +/- 0.08 no unit)
[18] = Modulation of urotensin-2 receptor in Sprague-Dawley rat thoracic aortic ring assessed as urotensin-2 related peptide pEC50 for induction of aortic ring contraction at 8 uM preincubated for 15 mins followed by urotensin-2 related peptide addition (Rvb = 7.89 +/- 0.08 no unit)
[19] = Modulation of urotensin-2 receptor in Sprague-Dawley rat thoracic aortic ring assessed as urotensin-2 related peptide EC50 for induction of aortic ring contraction at 8 uM preincubated for 15 mins followed by urotensin-2 related peptide addition (Rvb = 13 nM)
[20] = Modulation of urotensin-2 receptor in Sprague-Dawley rat thoracic aortic ring assessed as human urotensin-2 EC50 for induction of aortic ring contraction at 8 uM preincubated for 15 mins followed by human urotensin-2 addition (Rvb = 1.9 nM)
Urotensin-2 receptor [21] = target: T1, Urotensin-2 receptor; assay: Modulation of urotensin-2 receptor in Sprague-Dawley rat thoracic aortic ring assessed as human urotensin-2 pEC50 for induction of aortic ring contraction at 4 uM preincubated for 15 mins followed by human urotensin-2 addition (Rvb = 8.71 +/- 0.08 no unit)
Urotensin-2 receptor [22] = target: T1, Urotensin-2 receptor; assay: Modulation of urotensin-2 receptor in Sprague-Dawley rat thoracic aortic ring assessed as human urotensin-2 EC50 for induction of aortic ring contraction at 4 uM preincubated for 15 mins followed by human urotensin-2 addition (Rvb = 1.9 nM)
Urotensin-2 receptor [23] = target: T1, Urotensin-2 receptor; assay: Modulation of urotensin-2 receptor in Sprague-Dawley rat thoracic aortic ring assessed as human urotensin-2 pEC50 for induction of aortic ring contraction at 1 uM preincubated for 15 mins followed by human urotensin-2 addition (Rvb = 8.71 +/- 0.08 no unit)
Urotensin-2 receptor [24] = target: T1, Urotensin-2 receptor; assay: Modulation of urotensin-2 receptor in Sprague-Dawley rat thoracic aortic ring assessed as human urotensin-2 EC50 for induction of aortic ring contraction at 1 uM preincubated for 15 mins followed by human urotensin-2 addition (Rvb = 1.9 nM)

Structure (SMILES) | pEC50 (Urotensin-2 receptor [1]) | pEC50 (Urotensin-2 receptor [2]) | pEC50 (Urotensin-2 receptor [3]) | pEC50 (Urotensin-2 receptor [4]) | also measured
NCCC[C@@H]1N[C@@H](c2cccc3ccccc23)c2[nH]c(C(=O)O)cc2N(CCc2ccc(O)cc2)C1=O | 8.32 | 8.44 | 8.32 | 8.43 | –
NCCCC[C@@H]1N[C@@H](c2ccc(-c3ccccc3)cc2)c2[nH]c(C(=O)O)cc2N(CCc2ccc(O)cc2)C1=O | – | – | – | – | pEC50 (Urotensin-2 receptor [5]): 8.06; pEC50 (Urotensin-2 receptor [6]): 8.00; pEC50 (Urotensin-2 receptor [7]): 8.00; pEC50 (Urotensin-2 receptor [8]): 8.06
NCCCC[C@@H]1N[C@H](c2ccc3ccccc3c2)c2[nH]c(C(=O)O)cc2N(CCc2ccc(O)cc2)C1=O | 8.30 | 8.08 | 8.31 | 8.09 | –
NCCC[C@@H]1N=C(c2ccc3ccccc3c2)c2[nH]c(C(=O)O)cc2N(CCc2ccc(O)cc2)C1=O | 8.02 | 8.17 | 8.03 | 8.17 | –
NCCCC[C@@H]1N=C(c2ccc(-c3ccccc3)cc2)c2[nH]c(C(=O)O)cc2N(CCc2ccc(O)cc2)C1=O | – | – | – | – | pEC50 [9]: 7.92; pEC50 [10]: 8.19; pEC50 [11]: 8.18; pEC50 [12]: 7.92
NCCC[C@@H]1N[C@H](c2ccc(-c3ccccc3)cc2)c2[nH]c(C(=O)O)cc2N(CCc2ccc(O)cc2)C1=O | – | – | – | – | pEC50 (Urotensin-2 receptor [13]): 8.37; pEC50 (Urotensin-2 receptor [14]): 8.09; pEC50 (Urotensin-2 receptor [15]): 8.37; pEC50 (Urotensin-2 receptor [16]): 8.09
NCCCC[C@@H]1N[C@@H](c2ccc3ccccc3c2)c2[nH]c(C(=O)O)cc2N(CCc2ccc(O)cc2)C1=O | 8.82 | 8.06 | 8.82 | 8.06 | –
NCCC[C@@H]1N[C@H](c2cccc3ccccc23)c2[nH]c(C(=O)O)cc2N(CCc2ccc(O)cc2)C1=O | 8.24 | 8.34 | 8.25 | 8.35 | –
NCCCC[C@@H]1N=C(c2cccc3ccccc23)c2[nH]c(C(=O)O)cc2N(CCc2ccc(O)cc2)C1=O | – | – | – | – | pEC50 [17]: 8.11; pEC50 [18]: 8.27; pEC50 [19]: 8.28; pEC50 [20]: 8.11
NCCC[C@@H]1N=C(c2cccc3ccccc23)c2[nH]c(C(=O)O)cc2N(CCc2ccc(O)cc2)C1=O | 8.57 | 7.92 | 8.59 | 7.92 | –
NCCCC[C@@H]1N=C(c2ccc3ccccc3c2)c2[nH]c(C(=O)O)cc2N(CCc2ccc(O)cc2)C1=O | 8.40 | 7.68 | 8.33 | 7.68 | –
NCCC[C@@H]1N=C(c2ccc(-c3ccccc3)cc2)c2[nH]c(C(=O)O)cc2N(CCc2ccc(O)cc2)C1=O | 7.92 | 7.64 | 7.92 | 7.64 | –
NCCCC[C@@H]1N[C@H](c2ccc(-c3ccccc3)cc2)c2[nH]c(C(=O)O)cc2N(CCc2ccc(O)cc2)C1=O | – | – | – | – | pEC50 (Urotensin-2 receptor [21]): 8.46; pEC50 (Urotensin-2 receptor [22]): 8.46; pEC50 (Urotensin-2 receptor [6]): 7.72; pEC50 (Urotensin-2 receptor [23]): 8.35; pEC50 (Urotensin-2 receptor [7]): 7.72; pEC50 (Urotensin-2 receptor [24]): 8.35
